Data: ChEMBL document CHEMBL1155841, “Methyl (11aS)-1,2,3,5,11,11a-hexahydro-3,3-dimethyl-1-oxo-6H-imidazo-[3',4':1,2]pyridin[3,4-b]indol-2-substituted acetates: synthesis and three-dimensional quantitative structure-activity relationship investigation as a class of novel vasodilators” (2008)

Organism: Rattus norvegicus
Assay: Vasorelaxation activity against noradrenaline-induced hypertonic contraction in Wistar rat aorta strips at 50 uM
Type: functional
Design: scale not given: the % may be the effect or the level left
Summary of the method: (§1)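 Aortic strips first contracted with 59 µM noradrenaline, then washed out and stabilized for 30 min. After fresh solution, 59 µM NE was re-added, and peak contraction was taken as 100%. Test agent, dissolved in ethanol, was then added, with ethanol alone as vehicle control. Percent relaxation of the NE contraction was recorded as activity, given as mean ± SD, n = 6.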

**Q.** `COC(=O)[C@H](CCCNC(=N)N)N1C(=O)[C@@H]2Cc3c([nH]c4ccccc34)CN2C1(C)C` was tested. Which Activity did it give?
**A.** Its Activity is 36.7%.

**Q.** How did the Activity turn out when `COC(=O)[C@H](CC(C)C)N1C(=O)[C@@H]2Cc3c([nH]c4ccccc34)CN2C1(C)C` was run?
**A.** Its Activity is 15.7%.

**Q.** How did the Activity turn out when `COC(=O)[C@H](Cc1c[nH]c2ccccc12)N1C(=O)[C@@H]2Cc3c([nH]c4ccccc34)CN2C1(C)C` was run?
**A.** Its Activity is 63.5%.

**Q.** `COC(=O)C[C@@H](C(=O)OC)N1C(=O)[C@@H]2Cc3c([nH]c4ccccc34)CN2C1(C)C` was tested. Which Activity did it give?
**A.** Its Activity is 6.3%.

**Q.** For `COC(=O)[C@H](Cc1ccc(O)cc1)N1C(=O)[C@@H]2Cc3c([nH]c4ccccc34)CN2C1(C)C`, which Activity is on record?
**A.** Its Activity is 16.3%.

**Q.** With `COC(=O)[C@H](Cc1ccccc1)N1C(=O)[C@@H]2Cc3c([nH]c4ccccc34)CN2C1(C)C` as the molecule, how does the Activity read?
**A.** Its Activity is 0%.

**Q.** With `CC(=O)OCC[N+](C)(C)C` [ACETYLCHOLINE] as the molecule, how does the Activity read?
**A.** The Activity was 42.3%.

**Q.** Which Activity does the source give for `COC(=O)[C@H](C(C)O)N1C(=O)[C@@H]2Cc3c([nH]c4ccccc34)CN2C1(C)C` (some centres undefined) here?
**A.** The Activity was 0%.

**Q.** How did the Activity turn out when `CCC(C)[C@@H](C(=O)OC)N1C(=O)[C@@H]2Cc3c([nH]c4ccccc34)CN2C1(C)C` (some centres undefined) was run?
**A.** Its Activity is 34%.

**Q.** Which Activity does the source give for `COC(=O)[C@H](C(C)C)N1C(=O)[C@@H]2Cc3c([nH]c4ccccc34)CN2C1(C)C` here?
**A.** Its Activity is 24.2%.

**Q.** For `COC(=O)CC[C@@H](C(=O)OC)N1C(=O)[C@@H]2Cc3c([nH]c4ccccc34)CN2C1(C)C`, which Activity is on record?
**A.** The Activity was 9.9%.

**Q.** `COC(=O)[C@H](CCSC)N1C(=O)[C@@H]2Cc3c([nH]c4ccccc34)CN2C1(C)C` was tested. Which Activity did it give?
**A.** The Activity was 15.1%.

**Q.** With `COC(=O)[C@H](CO)N1C(=O)[C@@H]2Cc3c([nH]c4ccccc34)CN2C1(C)C` as the molecule, how does the Activity read?
**A.** Its Activity is 16.9%.

**Q.** With `COC(=O)CN1C(=O)[C@@H]2Cc3c([nH]c4ccccc34)CN2C1(C)C` as the molecule, how does the Activity read?
**A.** Its Activity is 45.5%.

**Q.** For `COC(=O)[C@H](Cc1c[nH]cn1)N1C(=O)[C@@H]2Cc3c([nH]c4ccccc34)CN2C1(C)C`, which Activity is on record?
**A.** Its Activity is 0%.

**Q.** Which Activity does the source give for `COC(=O)[C@H](CCC(N)=O)N1C(=O)[C@@H]2Cc3c([nH]c4ccccc34)CN2C1(C)C` here?
**A.** The Activity was 0%.

**Q.** How did the Activity turn out when `COC(=O)[C@H](C)N1C(=O)[C@@H]2Cc3c([nH]c4ccccc34)CN2C1(C)C` was run?
**A.** Its Activity is 91.8%.

**Q.** `COC(=O)[C@H](CC(N)=O)N1C(=O)[C@@H]2Cc3c([nH]c4ccccc34)CN2C1(C)C` was tested. Which Activity did it give?
**A.** Its Activity is 0%.

Organism: Rattus norvegicus
Assay: Vasorelaxation activity against noradrenaline-induced hypertonic contraction in Wistar rat aorta strips at 5 mM
Type: functional
Design: scale not given: the % may be the effect or the level left
Summary of the method: as §1

**Q.** `COC(=O)[C@H](CCC(N)=O)NC(=O)[C@@H]1Cc2c([nH]c3ccccc23)CN1C(=O)OC(C)(C)C` was tested. Which Activity did it give?
**A.** The Activity was 0%.

**Q.** Which Activity does the source give for `COC(=O)[C@@H](NC(=O)[C@@H]1Cc2c([nH]c3ccccc23)CN1C(=O)OC(C)(C)C)C(C)O` (some centres undefined) here?
**A.** Its Activity is 0%.

**Q.** How did the Activity turn out when `COC(=O)[C@H](Cc1ccccc1)NC(=O)[C@@H]1Cc2c([nH]c3ccccc23)CN1C(=O)OC(C)(C)C` was run?
**A.** Its Activity is 0%.

**Q.** For `COC(=O)CC[C@H](NC(=O)[C@@H]1Cc2c([nH]c3ccccc23)CN1C(=O)OC(C)(C)C)C(=O)OC`, which Activity is on record?
**A.** The Activity was 0%.

**Q.** For `COC(=O)[C@H](CCCNC(=N)N)NC(=O)[C@@H]1Cc2c([nH]c3ccccc23)CN1C(=O)OC(C)(C)C`, which Activity is on record?
**A.** The Activity was 11.3%.

**Q.** Which Activity does the source give for `COC(=O)CNC(=O)[C@@H]1Cc2c([nH]c3ccccc23)CN1C(=O)OC(C)(C)C` here?
**A.** The Activity was 13.5%.

**Q.** `COC(=O)[C@H](CC(C)C)NC(=O)[C@@H]1Cc2c([nH]c3ccccc23)CN1C(=O)OC(C)(C)C` was tested. Which Activity did it give?
**A.** The Activity was 7.8%.

**Q.** With `COC(=O)C[C@H](NC(=O)[C@@H]1Cc2c([nH]c3ccccc23)CN1C(=O)OC(C)(C)C)C(=O)OC` as the molecule, how does the Activity read?
**A.** Its Activity is 0%.

**Q.** For `COC(=O)[C@H](CO)NC(=O)[C@@H]1Cc2c([nH]c3ccccc23)CN1C(=O)OC(C)(C)C`, which Activity is on record?
**A.** Its Activity is 6.1%.

**Q.** `COC(=O)[C@H](C)NC(=O)[C@@H]1Cc2c([nH]c3ccccc23)CN1C(=O)OC(C)(C)C` was tested. Which Activity did it give?
**A.** The Activity was 18.8%.

**Q.** `COC(=O)[C@@H](NC(=O)[C@@H]1Cc2c([nH]c3ccccc23)CN1C(=O)OC(C)(C)C)C(C)C` was tested. Which Activity did it give?
**A.** The Activity was 8.9%.

**Q.** For `CCC(C)[C@H](NC(=O)[C@@H]1Cc2c([nH]c3ccccc23)CN1C(=O)OC(C)(C)C)C(=O)OC` (some centres undefined), which Activity is on record?
**A.** The Activity was 10.9%.

**Q.** How did the Activity turn out when `COC(=O)[C@H](Cc1c[nH]c2ccccc12)NC(=O)[C@@H]1Cc2c([nH]c3ccccc23)CN1C(=O)OC(C)(C)C` was run?
**A.** The Activity was 15.2%.

**Q.** How did the Activity turn out when `COC(=O)[C@H](Cc1c[nH]cn1)NC(=O)[C@@H]1Cc2c([nH]c3ccccc23)CN1C(=O)OC(C)(C)C` was run?
**A.** The Activity was 0%.

**Q.** How did the Activity turn out when `CN1CC(=O)N2[C@H](c3ccc4c(c3)OCO4)c3[nH]c4ccccc4c3C[C@@H]2C1=O` [TADALAFIL] was run?
**A.** The Activity was 89.9%.

**Q.** `COC(=O)[C@H](CC(N)=O)NC(=O)[C@@H]1Cc2c([nH]c3ccccc23)CN1C(=O)OC(C)(C)C` was tested. Which Activity did it give?
**A.** The Activity was 0%.

**Q.** Which Activity does the source give for `COC(=O)[C@H](CCSC)NC(=O)[C@@H]1Cc2c([nH]c3ccccc23)CN1C(=O)OC(C)(C)C` here?
**A.** The Activity was 6%.

**Q.** For `COC(=O)[C@H](Cc1ccc(O)cc1)NC(=O)[C@@H]1Cc2c([nH]c3ccccc23)CN1C(=O)OC(C)(C)C`, which Activity is on record?
**A.** Its Activity is 7.4%.

Organism: Rattus norvegicus
Assay: Vasorelaxation activity against noradrenaline-induced hypertonic contraction in Wistar rat aorta strips
Type: functional
Summary of the method: as §1

**Q.** With `COC(=O)[C@H](Cc1c[nH]c2ccccc12)N1C(=O)[C@@H]2Cc3c([nH]c4ccccc34)CN2C1(C)C` as the molecule, how does the Activity read?
**A.** The Activity was “Dose-dependent effect”.

**Q.** For `CCC(C)[C@@H](C(=O)OC)N1C(=O)[C@@H]2Cc3c([nH]c4ccccc34)CN2C1(C)C` (some centres undefined), which Activity is on record?
**A.** The Activity was “Dose-dependent effect”.

**Q.** For `COC(=O)[C@H](C)N1C(=O)[C@@H]2Cc3c([nH]c4ccccc34)CN2C1(C)C`, which Activity is on record?
**A.** The Activity was “Dose-dependent effect”.
